Measurements reported in ChEMBL document CHEMBL5724801, “EUbOPEN Chemogenomics Library - Multiplex” (2024).
Values joined by “and” are separate entries in the source; they are usually repeats but may differ in a detail not shown here. Equal values may be shown once.

Tested on: U2OS
Test: Multiplex assay against U2OS
Assay type: toxicity, cell-based
Conditions: human
Procedure, shortened: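 Live cells were stained at seeding with Hoechst33342, BioTracker Green Microtubule Cytoskeleton Dye, MitoTracker Red and Annexin V Alexa Fluor 680, then imaged on a CQ1 microscope at 37°C and 5% CO2 after compound addition. CellPathfinder machine-learning gating split cells into Hoechst high-intensity objects or normal cells. Normal cells were split into healthy, pyknosed or fragmented nuclei, and pyknosed cells into mitotic or apoptotic. Tubulin, mitochondrial-mass and membrane-permeability phenotypes are per cents of healthy-nucleus cells.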

[1] = 12 h, 1 µM, compound concentration 1 uM
[2] = 12 h, 10 µM, compound concentration 10 uM
[3] = 24 h, 1 µM, compound concentration 1 uM
[4] = 24 h, 10 µM, compound concentration 10 uM
[5] = 48 h, 1 µM, compound concentration 1 uM
[6] = 48 h, 10 µM, compound concentration 10 uM

Compound: O=C(NCCO)c1cccc(-c2cc(Nc3ccc(OC(F)(F)F)cc3)ncn2)c1
- Population Apoptotic (%) [1]: 64% and 84%
- Population Fragmented Nuclei (%) [1]: 13% and 15%
- Population Healthy Nuclei (%) [1]: 72% and 73%
- Population Hoechst High Intensity Objects (%) [1]: 1%
- Population Membrane Permeable-Phenotype (%) [1]: 3% and 4%
- Population Mitochondria Different-Phenotype (%) [1]: 3%
- Population Mitotic Cells (%) [1]: 35% and 15%
- Population Normal (%) [1]: 98%
- Population Pyknosed Nuclei (%) [1]: 13% and 10%
- Population Tubulin-Different-Phenotype (%) [1]: 1% and 4%
- Total Cell Count [1]: 213 and 128
- Population Apoptotic (%) [2]: 84% and 100%
- Population Fragmented Nuclei (%) [2]: 21% and 20%
- Population Healthy Nuclei (%) [2]: 66% and 68%
- Population Hoechst High Intensity Objects (%) [2]: 4% and 2%
- Population Membrane Permeable-Phenotype (%) [2]: 9%
- Population Mitochondria Different-Phenotype (%) [2]: 7% and 15%
- Population Mitotic Cells (%) [2]: 15% and 0%
- Population Normal (%) [2]: 95% and 97%
- Population Pyknosed Nuclei (%) [2]: 12%
- Population Tubulin-Different-Phenotype (%) [2]: 6% and 3%
- Population Apoptotic (%) [3]: 70% and 86%
- Population Fragmented Nuclei (%) [3]: 16% and 20%
- Population Healthy Nuclei (%) [3]: 73% and 69%
- Population Hoechst High Intensity Objects (%) [3]: 1%
- Population Membrane Permeable-Phenotype (%) [3]: 3% and 7%
- Population Mitochondria Different-Phenotype (%) [3]: 3% and 5%
- Population Mitotic Cells (%) [3]: 29% and 13%
- Population Normal (%) [3]: 98%
- Population Pyknosed Nuclei (%) [3]: 9%
- Population Tubulin-Different-Phenotype (%) [3]: 2% and 4%
- Total Cell Count [3]: 256 and 156
- Population Apoptotic (%) [4]: 82% and 100%
- Population Fragmented Nuclei (%) [4]: 22% and 15%
- Population Healthy Nuclei (%) [4]: 64% and 78%
- Population Hoechst High Intensity Objects (%) [4]: 4% and 1%
- Population Membrane Permeable-Phenotype (%) [4]: 6% and 12%
- Population Mitochondria Different-Phenotype (%) [4]: 3% and 13%
- Population Mitotic Cells (%) [4]: 17% and 0%
- Population Normal (%) [4]: 95% and 98%
- Population Pyknosed Nuclei (%) [4]: 12% and 5%
- Population Tubulin-Different-Phenotype (%) [4]: 1% and 4%
- Population Apoptotic (%) [5]: 88% and 96%
- Population Fragmented Nuclei (%) [5]: 15% and 20%
- Population Healthy Nuclei (%) [5]: 75% and 65%
- Population Hoechst High Intensity Objects (%) [5]: 2%
- Population Membrane Permeable-Phenotype (%) [5]: 6% and 9%
- Population Mitochondria Different-Phenotype (%) [5]: 3% and 4%
- Population Mitotic Cells (%) [5]: 11% and 3%
- Population Normal (%) [5]: 97%
- Population Pyknosed Nuclei (%) [5]: 8% and 14%
- Population Tubulin-Different-Phenotype (%) [5]: 4% and 6%
- Total Cell Count [5]: 417 and 206
- Population Apoptotic (%) [6]: 92% and 91%
- Population Fragmented Nuclei (%) [6]: 18% and 26%
- Population Healthy Nuclei (%) [6]: 72% and 64%
- Population Hoechst High Intensity Objects (%) [6]: 3% and 2%
- Population Membrane Permeable-Phenotype (%) [6]: 8% and 5%
- Population Mitochondria Different-Phenotype (%) [6]: 3% and 7%
- Population Mitotic Cells (%) [6]: 7% and 8%
- Population Normal (%) [6]: 96% and 97%
- Population Pyknosed Nuclei (%) [6]: 9% and 8%
- Population Tubulin-Different-Phenotype (%) [6]: 6% and 1%
